Active and inactive are the calls of the source. The rule behind the calls is not given here.

Usually ED50 stands for the dose at which the effect has come halfway, by size or by number of responders. As a reminder, the LD50 is the dose expected to kill half of the subjects tested. Lower therefore signals greater toxicity.

The subject of data set [1] is Mus musculus. Briefly: Antipsychotic activity in mouse assessed as change in methamphetamine-induced hyperactivity at 5 mg/kg, po relative to control. The class given is functional, organism-based. Details: dose 5 mg/kg. In outline:
(§1)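 Mice were premedicated po with the test compound, then given methamphetamine 3 mg/kg sc. Motor activity was counted in photocell chambers, three mice per chamber and nine per dose. Counts are mean ± SE, expressed as % change from methamphetamine-only controls. Analysis was ANOVA followed by t test or Mann-Whitney U, with p < 0.05.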

The subject of data set [2] is Mus musculus. Briefly: Antidepressant activity in pargyline-pretreated mouse assessed as potentiation of DL-DOPA-induced jumping, fighting and squeaking at 100 mg/kg, po treated 4 hrs prior to DL-DOPA-challenge. The class given is functional, organism-based. Details: dose 100 mg/kg. In outline:
(§2)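 Mice were pretreated with pargyline 40 mg/kg po, given the test drug po 4 hr before the challenge, then challenged with DL-Dopa 200 mg/kg. The motor response (motor activity, jumping, fighting, squeaking/irritability) was graded slight (1), moderate (2) or marked (3). Four mice per dose.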

Data set [3] deals with Mus musculus. Briefly: Antidepressant activity in pargyline-pretreated mouse assessed as potentiation of DL-DOPA-induced jumping, fighting and squeaking at 10 mg/kg, po treated 4 hrs prior to DL-DOPA-challenge. The class given is functional, organism-based. Details: dose 10 mg/kg. In outline:
as §2

Data set [4] concerns Mus musculus. Kind of data set: Antipsychotic activity in mouse assessed as change in methamphetamine-induced hyperactivity at 20 mg/kg, po relative to control. The class given is functional. The method in brief: as §1
The subject of data set [5] is Mus musculus. Briefly: Antipsychotic activity in mouse assessed as change in methamphetamine-induced hyperactivity at 10 mg/kg, po relative to control. The class given is functional. In outline: as §1
Data set [6] concerns Mus musculus. Kind of data set: Antidepressant activity in pargyline-pretreated mouse assessed as potentiation of DL-DOPA-induced jumping, fighting and squeaking at 25 mg/kg, po treated 4 hrs prior to DL-DOPA-challenge. The class given is functional, organism-based. Details: dose 25 mg/kg. In outline:
as §2

The test system of data set [7] is Mus musculus. Kind of data set: Antidepressant activity in pargyline-pretreated mouse assessed as potentiation of DL-DOPA-induced jumping, fighting and squeaking at 5 mg/kg, po treated 4 hrs prior to DL-DOPA-challenge. The class given is functional, organism-based. Details: dose 5 mg/kg. The method in brief: as §2
Data set [8] has as its system Mus musculus. Briefly: Antidepressant activity in pargyline-pretreated mouse assessed as potentiation of serotonin-induced tremor, head movements, abducted limbs and irritability at 50 mg/kg, po treated 4 hrs prior to serotonin-challenge. The class given is functional, organism-based. Details: dose 50 mg/kg. The method in brief: (§3)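 Mice received pargyline 40 mg/kg po, then the test drug po. They were challenged with 5-hydroxytryptophan 100 mg/kg ip either 1 or 4 hr later. Central responses were rated on the 1–3 scale (slight, moderate, marked). Three mice per dose.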

In data set [9] the test system is Mus musculus. Kind of data set: Antidepressant activity in pargyline-pretreated mouse assessed as potentiation of serotonin-induced tremor, head movements, abducted limbs and irritability at 25 mg/kg, po treated 1 hr prior to serotonin-challenge. The class given is functional, organism-based. Details: dose 25 mg/kg. In outline:
as §3

Data set [10] concerns Mus musculus. Briefly: Antidepressant activity in pargyline-pretreated mouse assessed as potentiation of serotonin-induced tremor, head movements, abducted limbs and irritability at 50 mg/kg, po treated 1 hr prior to serotonin-challenge. Details: dose 50 mg/kg. The class given is functional, organism-based. In outline: as §3
Data set [11] deals with Mus musculus. Kind of data set: Antipsychotic activity in mouse assessed as change in methamphetamine-induced hyperactivity at 50 mg/kg, po relative to control. The class given is functional. The method in brief: as §1
In data set [12] the test system is Mus musculus. Briefly: Antidepressant activity in pargyline-pretreated mouse assessed as potentiation of serotonin-induced tremor, head movements, abducted limbs and irritability at 100 mg/kg, po treated 1 hr prior to serotonin-challenge. The class given is functional, organism-based. Details: dose 100 mg/kg. In outline: as §3
In data set [13] the test system is Mus musculus. Kind of data set: Antidepressant activity in pargyline-pretreated mouse assessed as potentiation of serotonin-induced tremor, head movements, abducted limbs and irritability at 100 mg/kg, po treated 4 hrs prior to serotonin-challenge. The class given is functional, organism-based. Details: dose 100 mg/kg. The method in brief:
as §3

Data set [14] has as its system Mus musculus. Kind of data set: Antidepressant activity in pargyline-pretreated mouse assessed as potentiation of serotonin-induced tremor, head movements, abducted limbs and irritability at 25 mg/kg, po treated 4 hrs prior to serotonin-challenge. The class given is functional, organism-based. Details: dose 25 mg/kg. In outline:
as §3

Data set [15] deals with Mus musculus. Briefly: Antipsychotic activity in po dosed mouse assessed as change in methamphetamine-induced hyperactivity. The class given is functional. In outline:
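Mice were given test compound orally […] with a 4-hr pretreatment, then methamphetamine 3 mg/kg sc. Three mice were placed per photocell motor-activity chamber, with nine mice per dose. Photocell counts (mean ± SE) were compared with methamphetamine-treated controls and expressed as % change. Significance (p < 0.05) was tested by analysis of variance, then t test or Mann-Whitney U test.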

Data set [16] has as its system Mus musculus. Briefly: Antidepressant activity in pargyline-pretreated mouse assessed as potentiation of DL-DOPA-induced jumping, fighting and squeaking at 20 mg/kg, po treated 4 hrs prior to DL-DOPA-challenge. The class given is functional, organism-based. Details: dose 20 mg/kg. The method in brief:
as §2

The nature of data set [17]: Toxicity in ip dosed mouse. The class given is organism-based. To be noted: in vivo.
Data set [18] can be described thus: Toxicity in po dosed mouse. The class given is organism-based. To be noted: in vivo.

Take `CN(C)CCCN1c2ccccc2CCc2ccccc21` [IMIPRAMINE]: the result in the data set on Mus musculus [1] and in the data set on Mus musculus [7] was inactive. For the same compound, the result in the data set on Mus musculus [2], with Mus musculus [3] and in the data set with Mus musculus [6] was Active. For the same compound, the figures for the Activity in the data set on Mus musculus [4] and in the data set on Mus musculus [5] were 32% and 19%, respectively.

For the compound `CN1CC2C(C1)C21c2ccccc2CCc2ccc(Cl)cc21` (stereo not given), the result in the data set on Mus musculus [1], in the data set with Mus musculus [9] and with Mus musculus [10] was inactive. The result in the data set on Mus musculus [8], with Mus musculus [2], with Mus musculus [6], with Mus musculus [12], with Mus musculus [13] and in the data set with Mus musculus [14] was Active. Further, in the data set with Mus musculus [11], the Activity is reported as 29%.

For `CN(C)CCCN1c2ccccc2CCc2ccc(Cl)cc21` [CLOMIPRAMINE], the outcome in the data set with Mus musculus [8], in the data set on Mus musculus [9], in the data set on Mus musculus [10], in the data set with Mus musculus [12], in the data set with Mus musculus [13] and in the data set on Mus musculus [14] was Active. Moreover, in the data set with Mus musculus [15], the ED50 worked out at 5 mg/kg.

As to `CN(C)C1CCCCC(=C2c3ccccc3CCc3ccccc32)C1` (stereo not given), the outcome in the data set with Mus musculus [1], in the data set on Mus musculus [9], with Mus musculus [10] and with Mus musculus [12] was inactive. Besides, the result in the data set with Mus musculus [2] and in the data set with Mus musculus [6] was Active. The Activity in the data set on Mus musculus [11] is 11%.

For `CN(C)C1C=C(C2c3ccccc3C=Cc3ccccc32)CCC1` (stereo not given), the outcome with Mus musculus [1], with Mus musculus [9], in the data set on Mus musculus [7] and in the data set on Mus musculus [14] was inactive. The result with Mus musculus [8], with Mus musculus [2], in the data set on Mus musculus [16], with Mus musculus [3], with Mus musculus [10] and in the data set on Mus musculus [6] was Active. The result with Mus musculus [12] and in the data set with Mus musculus [13] was Active. Also, the Activity in the data set with Mus musculus [11] is 23%.

`CN1C2CCC1CC(C1(O)c3ccccc3CCc3ccccc31)C2` (stereo not given): in the data set on Mus musculus [1], the outcome was inactive. Further, the outcome in the data set with Mus musculus [2] and in the data set on Mus musculus [6] was Active. In addition, the Activity with Mus musculus [11] turned out to be 11%.

In the case of `CN1C2CCC1CC(=C1c3ccccc3CCc3ccccc31)C2`, the outcome in the data set on Mus musculus [1], in the data set with Mus musculus [8], in the data set with Mus musculus [9], in the data set on Mus musculus [10], with Mus musculus [6] and in the data set with Mus musculus [13] was inactive. Also, the result with Mus musculus [14] was inactive. The result with Mus musculus [2] and in the data set with Mus musculus [12] was Active. In addition, the median lethal dose (LD50) in [17] was 30 mg/kg; in [18], 100 mg/kg. For the same compound, in the data set with Mus musculus [11], the Activity turned out to be 14%.

These data come from ChEMBL document CHEMBL3272328, “Novel analogs of tricyclic psychopharmacological agents” (J Med Chem, 1976).
